The source of these data is the array DNA melting data of Ke et al. (doi:10.1101/2024.01.08.574731).

A short description of data set [1]: folding enthalpy; higher = less favourable; fluorescence melt of hairpins on a sequencing array, two-state fit. To be noted: sodium 0.088 M. The method in brief: (§1)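 Cy3 fluorescence of library hairpins on a sequenced MiSeq flow cell, with annealed Cy3 and quencher oligos, was imaged in 50 mM Na-HEPES pH 8.0, 25 mM NaCl in 2.5 °C steps up to 60 °C. Signals were normalised to pre-quench Cy3 and to control variants. Melting temperature and folding enthalpy came from bootstrapped two-state fits, inverse-variance combined over four replicates. Fitted temperatures were raised by 9.35 °C to match UV melts.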

Data set [2] is described as follows: melting temperature; fluorescence melt of hairpins on a sequencing array, two-state fit, raised by 9.35 °C to match UV melts. To be noted: sodium 0.088 M. The method in brief: as §1

Take GGGCCCTCGAAAGAGCCC (((..(((....)))))): the folding enthalpy in data set [1] is -23 kcal/mol. Also, the Tm in data set [2] came to 48.1 °C.
The like results for GCACTGCGAAAGCTTTGC (((..((....))..))) were, in that order, -24.5 kcal/mol and 42.9 °C.
The like results for GATCAAGGCTTTGATC ((((((....)))))) were, in that order, -42 kcal/mol and 50.1 °C.
Taken in the same sequence, the figures for GATCTCGGGAGAGATC ((((((....)))))) were -41.6 kcal/mol and 63.2 °C.
Take GTATGGACGAAAGTCTAC (((..(((....)))))): the folding enthalpy in data set [1] is -10.9 kcal/mol. Also, in data set [2], the Tm amounted to 29.2 °C.
The like results for GCTGTGCGAAAGCGTAGC (((..((....))..))) were, in that order, -17.6 kcal/mol and 49.5 °C.
The like results for GATCACTGACGTGATC ((((((....)))))) were, in that order, -32 kcal/mol and 54.3 °C.
Taken in the same sequence, the figures for GATCCTGATAAGGATC ((((((....)))))) were -37 kcal/mol and 64.4 °C.
In the case of CGCACCGGAAACGGCGCG (((.(((....))).))), the folding enthalpy in data set [1] is -52.1 kcal/mol. Moreover, the Tm in data set [2] was 60.9 °C.
Regarding GACCGCGAAAGCGAAGTC ((((((....)))..))), the folding enthalpy in data set [1] was -16.9 kcal/mol. The Tm in data set [2] stood at 47.4 °C.
For GTAGTGGAAACACTAC ((((((....)))))), the folding enthalpy in data set [1] is -45.9 kcal/mol. The Tm in data set [2] came to 53.4 °C.
Take GATCATGTGCATGATC ((((((....)))))): the folding enthalpy in data set [1] was -32.3 kcal/mol. Further, in data set [2], the Tm worked out at 50.3 °C.
For the sequence GCTTGCCCGAAAGGGAGC (((..(((....)))))), the folding enthalpy in data set [1] is -14.7 kcal/mol. The Tm in data set [2] was found to be 48.1 °C.
The like results for GACAGCGAAAGCTCGTC ((((((....))).))) were, in that order, -19.6 kcal/mol and 50.5 °C.
Taken in the same sequence, the figures for GGGTCTACGAAAGTACCC (((..(((....)))))) were -22.5 kcal/mol and 40.1 °C.
GAAGATGGAAACATCTCC (.(((((....))))).): in data set [1], the folding enthalpy was -16.3 kcal/mol. Also, the Tm in data set [2] came to 33.4 °C.
Turning to GCACCGCGAAAGCCGAGC ((.(.((....)).).)), in data set [1], the folding enthalpy is -12.9 kcal/mol. Besides, the Tm in data set [2] is 39 °C.
For the sequence GTTTGACCGAAAGGTAAC (((..(((....)))))), the folding enthalpy in data set [1] is -11.6 kcal/mol. Besides, in data set [2], the Tm came to 32.4 °C.
Taken in the same sequence, the figures for GCATCTGCGAAAGCATGC (((..(((....)))))) were -14.4 kcal/mol and 39.8 °C.
Take GTAGCGGGAAACCGTTGC (.(.(((....))).).): the folding enthalpy in data set [1] was -19.2 kcal/mol. Moreover, the Tm in data set [2] is 35.3 °C.
Taken in the same sequence, the figures for GCAGACGAAAGTCGTGC ((((((....))).))) were -24.1 kcal/mol and 54.1 °C.
With GCTGTCGGAAACGACAAC (.(((((....))))).), in data set [1], the folding enthalpy is -12.9 kcal/mol. The Tm in data set [2] came to 40.9 °C.
With GACCTGGGAAACCAGACC (..((((....))))..), in data set [1], the folding enthalpy is -10.3 kcal/mol. The Tm in data set [2] was determined as 24.6 °C.
Taken in the same sequence, the figures for GCAAGAGGAAACTCTCGC ((.((((....)))).)) were -25.6 kcal/mol and 37.6 °C.
Taken in the same sequence, the figures for GTCTTATCGAAAGATGAC (((..(((....)))))) were -20.1 kcal/mol and 28.5 °C.
Consider CGTTTCCGGAAACGGACG (((..(((....)))))), for which the folding enthalpy in data set [1] was -17.1 kcal/mol. In data set [2], the Tm came to 49.3 °C.
Taken in the same sequence, the figures for GAGGTGCCGAAAGGCCTC (((..(((....)))))) were -10.8 kcal/mol and 37.5 °C.
Taken in the same sequence, the figures for GACGCCGAAAGGCGCGTC ((((((....)))..))) were -9.77 kcal/mol and 49.6 °C.
Taken in the same sequence, the figures for GTAGATGAAAATCTAC ((((((....)))))) were -29.2 kcal/mol and 48.6 °C.
Turning to GCTGCGCGAAAGCGGCGC ((..(((....)))..)), the folding enthalpy in data set [1] is -15.5 kcal/mol. The Tm in data set [2] came to 63.7 °C.
For the sequence GATCTACGTCTAGATC ((((((....)))))), the folding enthalpy in data set [1] is -20.7 kcal/mol. Besides, in data set [2], the Tm was determined as 40.7 °C.
Taken in the same sequence, the figures for GATCCCTGGAGGGATC ((((((....)))))) were -34.4 kcal/mol and 59.4 °C.
Taken in the same sequence, the figures for GCTACGCGAAAGCATAGC ((((.((....)).)))) were -28 kcal/mol and 53.9 °C.
The like results for GGTTCCGAAAGGAATACC ((((((....)))..))) were, in that order, -14.1 kcal/mol and 41.5 °C.
Consider GAGTTCGAAAGAACTC ((((((....)))))), for which, in data set [1], the folding enthalpy is -38 kcal/mol. In data set [2], the Tm was determined as 66.2 °C.
Taken in the same sequence, the figures for GATAGCGAAAGCTAGATC ((((((....)))..))) were -15.4 kcal/mol and 45.2 °C.
